Where “and” joins values, the source holds several entries; their conditions need not be identical. Identical values can stand only once.
Experiments:
Wnt7a = experiment: Serum high-throughput proteomics; format: in vivo, homo sapiens; conditions: study day 16, 5, 15, 20 mg
lung collagen deposition = conditions: cited from earlier work
P1NP = experiment: Serum bone turnover biomarker P1NP; format: in vivo, homo sapiens; conditions: 15 mg QD for 14 days
Method in brief: (§1)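 Participants got test compound (5, 15 or 20 mg) or placebo once daily on day 1 and days 3–16. Serum was drawn at screening and pre-dose on days 1, 5, 7, 12 and 16, and on days 22 (±1) and 45 (±2), at the same time as baseline. CTX-1, P1NP and osteocalcin were measured by electrochemiluminescence immunoassay and BSAP by sandwich ELISA. Results are percent change from baseline versus pooled placebo.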

Phase 1 Part 1 = format: in vivo, homo sapiens
Method in brief: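 Healthy adults were randomized to one oral dose of test compound (7, 20 or 40 mg; 6 active, 2 placebo per cohort), with a sentinel pair per cohort. Participants stayed in the unit ≥72 h post-dose, with follow-up at 6 ± 1 day. Adverse events were graded by CTCAE, and relatedness was assessed by the investigator. Placebo participants were pooled across cohorts.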

CTX-1 = experiment: Serum bone turnover biomarker CTX-1; format: in vivo, homo sapiens
Method in brief: as §1

Wnt16 = experiment: Serum high-throughput proteomics; format: in vivo, homo sapiens; conditions: study day 16
[1] = Human PK, dose-to-man and exposure predictions; conditions: 15 mg once daily
[2] = tested on: alveolar epithelial type II cells; conditions: cited from earlier work
Phase 1 Part 2 = format: in vivo, homo sapiens; conditions: Part 2, 5 mg QD, N=8
Method in brief: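 Healthy adults got test compound (5, 15 or 20 mg) or placebo once daily on day 1 and days 3–16. The first cohort had 6 active and 2 placebo; later cohorts had 8 active and 3 placebo, each starting with a 2:1 sentinel group. Participants were discharged day 19, with follow-up 6 ± 1 and 29 ± 2 days after the last dose. Events were graded by CTCAE, with investigator-assessed relatedness. Placebo was pooled.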

Structure (SMILES): Cc1cc(-c2nccc3c2ccn3CC(=O)Nc2ccc(-c3cnccn3)cn2)ccn1 [AZD5055]
- Serum Wnt7a levels (Wnt7a): reduced on study day 16 for all AZD5055 dose levels evaluated
- collagen deposition in the lungs (lung collagen deposition): reduced collagen deposition in the lungs
- estimated decrease in serum P1NP compared with the placebo group (P1NP): 56.3%
- Participants with at least one TEAE (Phase 1 Part 1; Part 1, 7 mg): 2 (33.3%) n (%)
- Participants with a grade 2 TEAE of nsVT (Phase 1 Part 1; Part 1, 20 mg): One
- Participants with at least one TEAE (Phase 1 Part 1; Part 1, 20 mg): 1 (16.7%) n (%)
- Participants with at least one TEAE (Phase 1 Part 1; Part 1, 40 mg): 1 (16.7%) n (%)
- Any TEAEs possibly related to the IMP (as assessed by investigator) (Phase 1 Part 1; Part 1 SAD pooled, N=18): 3 (16.7%) n (%)
- Abdominal pain upper (Phase 1 Part 1; Part 1 SAD pooled, n=18): 1 (5.6) n (%)
- Application site scab (Phase 1 Part 1; Part 1 SAD pooled, n=18): 1 (5.6) n (%)
- Cardiac disorders (Phase 1 Part 1; Part 1 SAD pooled, n=18): 1 (5.6) n (%)
- Coronavirus infection (Phase 1 Part 1; Part 1 SAD pooled, n=18): 0 n (%)
- Cough (Phase 1 Part 1; Part 1 SAD pooled, n=18): 0 n (%)
- Dermatitis contact (Phase 1 Part 1; Part 1 SAD pooled, n=18): 0 n (%)
- Dizziness (Phase 1 Part 1; Part 1 SAD pooled, n=18): 1 (5.6) n (%)
- Dysgeusia (Phase 1 Part 1; Part 1 SAD pooled, n=18): 0 n (%)
- Epistaxis (Phase 1 Part 1; Part 1 SAD pooled, n=18): 0 n (%)
- Erythema (Phase 1 Part 1; Part 1 SAD pooled, n=18): 0 n (%)
- Folliculitis (Phase 1 Part 1; Part 1 SAD pooled, n=18): 0 n (%)
- Gastrointestinal disorders (Phase 1 Part 1; Part 1 SAD pooled, n=18): 1 (5.6) n (%)
- General disorders and administration site conditions (Phase 1 Part 1; Part 1 SAD pooled, n=18): 2 (11.1) n (%)
- Headache (Phase 1 Part 1; Part 1 SAD pooled, n=18): 0 n (%)
- Infections and infestations (Phase 1 Part 1; Part 1 SAD pooled, n=18): 0 n (%)
- Injury, poisoning and procedural complications (Phase 1 Part 1; Part 1 SAD pooled, n=18): 0 n (%)
- Limb injury (Phase 1 Part 1; Part 1 SAD pooled, n=18): 0 n (%)
- Medical device site dermatitis (Phase 1 Part 1; Part 1 SAD pooled, n=18): 1 (5.6) n (%)
- Nasal discomfort (Phase 1 Part 1; Part 1 SAD pooled, n=18): 0 n (%)
- Nausea (Phase 1 Part 1; Part 1 SAD pooled, n=18): 1 (5.6) n (%)
- Nervous system disorders (Phase 1 Part 1; Part 1 SAD pooled, n=18): 1 (5.6) n (%)
- Participants with ≥1 TEAE (Phase 1 Part 1; Part 1 SAD pooled, n=18): 4 (22.2%) n (%) and 4 (22.2) n (%)
- Participants with ≥1 TEAE leading to discontinuation of investigational product (Phase 1 Part 1; Part 1 SAD pooled, n=18): 0 n (%)
- Participants with ≥1 TEAE of grade 1 severity (Phase 1 Part 1; Part 1 SAD pooled, n=18): 4 (22.2) n (%)
- Participants with ≥1 TEAE of grade 2 severity (Phase 1 Part 1; Part 1 SAD pooled, n=18): 0 n (%)
- Participants with ≥1 TEAE of grade 3 severity (Phase 1 Part 1; Part 1 SAD pooled, n=18): 0 n (%)
- Participants with ≥1 TESAE (Phase 1 Part 1; Part 1 SAD pooled, n=18): 0 n (%)
- Photophobia (Phase 1 Part 1; Part 1 SAD pooled, n=18): 0 n (%)
- Post procedural erythema (Phase 1 Part 1; Part 1 SAD pooled, n=18): 0 n (%)
- Post procedural inflammation (Phase 1 Part 1; Part 1 SAD pooled, n=18): 0 n (%)
- Procedural pain (Phase 1 Part 1; Part 1 SAD pooled, n=18): 0 n (%)
- Respiratory, thoracic and mediastinal disorders (Phase 1 Part 1; Part 1 SAD pooled, n=18): 1 (5.6) n (%)
- Sensation of foreign body (Phase 1 Part 1; Part 1 SAD pooled, n=18): 0 n (%)
- Skin abrasion (Phase 1 Part 1; Part 1 SAD pooled, n=18): 0 n (%)
- Skin and subcutaneous tissue disorders (Phase 1 Part 1; Part 1 SAD pooled, n=18): 0 n (%)
- Suture rupture (Phase 1 Part 1; Part 1 SAD pooled, n=18): 0 n (%)
- Ventricular tachycardia (Phase 1 Part 1; Part 1 SAD pooled, n=18): 1 (5.6) n (%)
- Vessel puncture site haematoma (Phase 1 Part 1; Part 1 SAD pooled, n=18): 0 n (%)
- Vision blurred (Phase 1 Part 1; Part 1 SAD pooled, n=18): 0 n (%)
- Vomiting (Phase 1 Part 1; Part 1 SAD pooled, n=18): 1 (5.6) n (%)
- Wheezing (Phase 1 Part 1; Part 1 SAD pooled, n=18): 1 (5.6) n (%)
- Deaths, SAEs, AEs of CTCAE grade 3 or higher (Phase 1 Part 1; Parts 1 and 2): No deaths, serious adverse events (SAEs) or AEs of CTCAE grade 3 or higher were reported
- Participants with a TEAE of nsVT during the study (Phase 1 Part 1; Parts 1 and 2): Three
- clinical laboratory results, vital signs, physical examinations, ECGs, oxygen saturation (Phase 1 Part 1; Parts 1 and 2): no clinically significant changes
- Overall safety and tolerability (Phase 1 Part 1; both study parts): safe and well tolerated
- estimated increase in serum CTX-1 compared with the placebo group (CTX-1; 15 mg QD for 14 days): 17.5%
- estimated increase in serum CTX-1 compared with the placebo group (CTX-1; 20 mg QD for 14 days): 32.8%
- Serum Wnt16 levels (Wnt16): reduced on study day 16 at the 15 and 20 mg AZD5055 dose levels
- predicted continuous inhibition of Porcupine across the dosing interval [1]: > 75%
- predicted trough AZD5055 concentration ([1]; 3-fold in vitro IC50): 0.023 µmol/L
- differentiation of alveolar epithelial type II cells into alveolar type I cells [2]: increasing differentiation of alveolar epithelial type II cells into alveolar type I cells
- Any TEAE leading to discontinuation of IMP (Phase 1 Part 2): 2 n (%)

— article PMC12177174 (iScience, 2025)
